ChEMBL document CHEMBL1140468, “Design, synthesis and biological evaluation of substituted dioxodibenzothiazepines and dibenzocycloheptanes as farnesyltransferase inhibitors” (Bioorg Med Chem Lett, 2007)

Columns and labels:
MCF7 = assay: Antiproliferative activity against MCF7 cells by colorimetric MTT assay; type: functional, cell-based; settings: Homo sapiens
Method in brief: (§1)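 Proliferation of the human tumour lines DU145, PC-3 and MCF-7 was read out by colorimetric MTT assay. Values come from at least three independent determinations, with standard deviation below 10%.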

PC-3 = assay: Antiproliferative activity against PC3 cells by colorimetric MTT assay; type: functional, cell-based; settings: Homo sapiens; method in brief: as §1
[1] = biological target: Protein farnesyltransferase (Homo sapiens, UniProt P49354+P49356); assay: Inhibition of FTase by fluorescence spectrometry technique; type: protein-complex assay
L1210 [2] = assay: Antiproliferative activity against L1210 cells by cell numeration; settings: Mus musculus
DU-145 [3] = assay: Antiproliferative activity against DU145 cells by colorimetric MTT assay; type: functional, cell-based; settings: Homo sapiens; method in brief: as §1
L1210 [4] = assay: Antiproliferative activity against L1210 cells by cell numeration at 10 uM; settings: Mus musculus
DU-145 [5] = assay: Antiproliferative activity against DU145 cells by colorimetric MTT assay at 100 uM; type: functional; settings: Homo sapiens

IC50 (MCF7) [µM]	IC50 (PC-3) [µM]	IC50 [1] [µM]	IC50 (L1210 [2]) [µM]	IC50 (DU-145 [3]) [µM]	Structure (SMILES)	inhibition at 10 µM (L1210 [4]) [%]	inhibition at 100 µM (DU-145 [5]) [%]
76	69.4	0.045	3.9	100	CN1c2ccccc2C(N2CCN(Cc3cncn3Cc3ccc(C#N)cc3)CC2)c2ccccc2S1(=O)=O (centres undefined)		
41		0.285		51.3	N#Cc1ccc(Cn2cncc2CN2CCCN(C3c4ccccc4CCc4ccccc43)CC2)cc1	34	
45	11.4	0.31	4.85	9.55	N#Cc1ccc(Cn2cncc2CN2CCN(C3c4ccccc4CCc4ccccc43)CC2)cc1		
		0.022	4.95		COC(=O)[C@H](Cc1ccccc1)N(C(=O)c1ccccc1)C1CCN(Cc2cncn2Cc2ccc(C#N)cc2)CC1		
33	27.3	0.0173	4.57	47.4	N#Cc1ccc(Cn2cncc2CN2CCCN(C3c4ccccc4N(CCCN4CCOCC4)S(=O)(=O)c4ccccc43)CC2)cc1 (centres undefined)		
48	50	0.0448	4.76	59.8	CN1c2ccccc2C(N2CCCN(Cc3cncn3Cc3ccc(C#N)cc3)CC2)c2ccccc2S1(=O)=O (centres undefined)		
	34.1	0.0465	4		CCCN1c2ccccc2C(N2CCCN(Cc3cncn3Cc3ccc(C#N)cc3)CC2)c2ccccc2S1(=O)=O (centres undefined)		38
66		0.043	3	100	CCCCN1c2ccccc2C(N2CCCN(Cc3cncn3Cc3ccc(C#N)cc3)CC2)c2ccccc2S1(=O)=O (centres undefined)		
> 100	> 100	0.0285		> 100	N#Cc1ccc(Cn2cncc2CN[C@H](CC(=O)N[C@@H](Cc2ccccc2)C(N)=O)Cc2ccccc2)cc1	41	
